Experimental data from publication PMC3996483 (Scientific Reports, 2014).
Changes are numbered by the printed parent chain. Entries after “also recorded” stand apart in the source; their conditions may differ.

B1: HCV genotype 1b (con1) NS5A domain 1, residues 33–202 (domain or fragment, Hepatitis C virus genotype 1b (con1), UniProt Q9WMX2 2005-2174, looked up)
chain: GVPFFSCQRGYKGVWRGDGIMQTTCPCGAQITGHVKNGSMRIVGPRTCSNTWHGTFPINAYTTGPCTPSPAPNYSRALWRVAAEEYVEVTRVGDFHYVTGMTTDNVKCPCQVPAPEFFTEVDGVRLHRYAPACKPLLREEVTFLVGLNQYLVGSQLPCEPEPDVAVLTSM

What was measured:
Solubility = type: physicochemical; conditions: pH 7, aqueous buffer
[1] = biological target: T1, L31V NS5A^26–202, HCV genotype 1b (con1) (Hepatitis C virus genotype 1b, UniProt Q9WMX2, L2003V); test: MST binding assay, L31V resistance mutant
T1 sequence (Q9WMX2 1998-2174 L2003V): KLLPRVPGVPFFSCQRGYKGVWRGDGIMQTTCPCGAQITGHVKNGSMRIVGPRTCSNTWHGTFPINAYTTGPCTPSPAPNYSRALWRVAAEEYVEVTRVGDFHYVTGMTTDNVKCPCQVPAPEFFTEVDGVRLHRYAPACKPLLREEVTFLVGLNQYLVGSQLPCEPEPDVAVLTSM

[2] = biological target: T2, NS5A^33–202 domain 1, HCV genotype 1b (con1) (Hepatitis C virus genotype 1b, UniProt Q9WMX2); test: SEC-MALLS analysis of NS5A oligomerisation state; conditions: NS5A^33–202 alone 39 ± 5 kDa (dimer), dimerisation state not affected
T2 sequence (Q9WMX2 2005-2174): B1 chain
How it was run: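 Multi-angle laser light scattering was run in batch mode (0.1 ml/min) and after size-exclusion (0.35 ml/min). Protein was run at 0.3–4 mg/ml with refractive-index detection and dn/dc 0.185; BSA served as control. Weight-average molar mass was taken from all points.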

[3] = test system: Y93H NS5A^33–202, HCV genotype 1b (con1); test: MST binding assay, Y93H resistance mutant; parameters: species or system Hepatitis C virus; conditions: MST in vitro assay, Y93H NS5A^33–202 vs NS5A^33–202
[4] = biological target: T3, Y93H NS5A^33–202, HCV genotype 1b (con1) (Hepatitis C virus genotype 1b, UniProt Q9WMX2, Y2065H); test: MST binding assay, Y93H resistance mutant
T3 sequence (Q9WMX2 2005-2174 Y2065H): B1 chain with Y61H

HCV genotype 1b (con1) = conditions: cited from earlier work
[5] = biological target: T2, NS5A^33–202 domain 1, HCV genotype 1b (con1); test: MST binding assay, NS5A domain 1 residues 33–202
How it was run: (§1)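 Recombinant HCV 1b (con1) NS5A was expressed with a 6-His/TEV tag, Ni- and size-exclusion purified, and the tag cleaved. Ligand: 16-step 2–4-fold dilutions. Capillaries were heated at 40% laser for 30 s, then cooled 5 s. Fnorm normalised to baseline and maximum; KD by mass-action fit; ≥3 replicates.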

HCV genotype 2a (J6) = conditions: cited from earlier work
[6] = test system: HCV replicon (NS5A genotypes and subtypes); conditions: cited from earlier work
[7] = biological target: T4, NS5A^26–202 domain 1, HCV genotype 1b (con1) (Hepatitis C virus genotype 1b, UniProt Q9WMX2); test: MST binding assay, NS5A domain 1 residues 26–202
T4 sequence (Q9WMX2 1998-2174): T1 sequence (Q9WMX2 1998-2174 L2003V) with V6L
How it was run: as §1

HCV genotype 3a (S52) = conditions: cited from earlier work
HCV genotype 1a = conditions: cited from earlier work
SEC-MALS = biological target: the molecule itself; test: SEC-MALS

Molecule | solubility (Solubility) [µg/mL] | KD / binding (in words) [1] | average molecular weight of NS5A^33–202 after addition of substance [2] [kDa] | decrease in KD (binding), Y93H versus wild type [3] [fold] | Kd [4] [nM] | resistance conferred by L31V mutation (HCV genotype 1b (con1); replicon assays, L31V) [fold] | decrease in EC50 by Y93H/C resistance mutation (HCV genotype 1b (con1); replicon, Y93H/C) | Kd [5] [nM] | Compound binding after incubation of NS5A with excess 5rU ([5]; MST, NS5A^33–202 incubated with 100-fold excess 5rU prior to adding compound) | decrease in EC50 by Y93H/C resistance mutation (HCV genotype 2a (J6); Y93H/C) [fold] | EC50 (HCV genotype 2a (J6); replicon) [nM] | resistance conferred by L31V/M/F mutations ([6]; NS5A L31V/M/F) | resistance conferred by Y93H/N/C mutations ([6]; NS5A Y93H/N/C) | EC50 ([6]; replicon, most genotypes and subtypes) [nM] | Kd [7] [nM] | decrease in EC50 by Y93H/C resistance mutation (HCV genotype 3a (S52); Y93H/C) | EC50 (HCV genotype 3a (S52); replicon) [nM] | decrease in EC50 by Y93H/C resistance mutation (HCV genotype 1a; genotype 1a (H77), Y93H/C) [fold] | EC50 (HCV genotype 1a; replicon, genotype 1a (J1)) [nM] | stoichiometry N (SEC-MALS)
COC(=O)N[C@H](C(=O)N1CCC[C@H]1c1nc(-c2ccc(-c3ccc(-c4c[nH]c([C@@H]5CCCN5C(=O)[C@@H](NC(=O)OC)C(C)C)n4)cc3)cc2)c[nH]1)C(C)C [BMS-790052, daclatasvir] | < 1.6 | did not show any detectable binding; also recorded: no detectable binding | 41 ± 7 | > 50 | > 500 | 23 | ~ 5 fold | 8 ± 3 | eliminated binding | 143 | 14 | 23- to 3,350 fold | 19- to 47,000 fold | 0.002 to 0.15 | 210 ± 46 | 2,111 fold | 0.9 | 220 | 1.1 | –
B1 | – | – | – | – | – | – | – | – | – | – | – | – | – | – | – | – | – | – | – | 2
